From PubChem
Lmaj promast: Leishmania major promastigote growth inhibition, primary screen | inhibition, % at 10 µM | Leishmania major promastigotes, resazurin fluorescence viability | 200,000 tested, 9% active | AID 1063, 2008; in the data active = inhibition above about 50%;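 note: promastigotes grown with compound for 44 hours at 28 °C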
CSC inhib: cancer stem cell viability inhibitors, primary screen, luminescence | cancer stem cell-like cells viability | inhibition, % at 7.5 µM | 300,000 tested, 1.1% active | AID 2717, 2010; in the data active = inhibition above about 75%; tested in HMLE shEcad cells
T cruzi repl: inhibitors of intracellular T. cruzi growth, primary screen, luminescence, NIH3T3 host cells | T. cruzi beta-gal in NIH3T3, 90 h | inhibition, % (no concentration beside the values) | 300,000 tested, 1.4% active;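 active = mean inhibition across valid replicates above about 55%, limit read from the data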;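 note: signal also drops with host cell toxicity which is not excluded here; 0% = plate median of DMSO wells and 100% = zero luminescence signal; higher percent means less beta-gal luminescence so fewer parasites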
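compound dosing = single 50 nL compound addition per well in DMSO | material = NIH/3T3 host cells with β-galactosidase reporter T. cruzi | input = 5,000 host fibroblasts per well | timing = ≥90 h infection period, 3 h prior cell attachment | read-out basis = percent inhibition of parasite-derived β-gal signal | detection = GalScreen β-gal luminescence, detergent lysis, 60 min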
SKKanGAS inh: S. pyogenes SKKanGAS growth inhibitors in kanamycin, primary screen, streptokinase expression inhibitor project, SKKanGAS strain, BacTiter-Glo luminescence. 6 h. inhibition, % at 7.5 µM. 300,000 tested, 1.3% active. AID 1662, 2009;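 active = mean replicate score, as percent of positive control median, at least 50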;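 note: strain carries kanamycin resistance gene driven by streptokinase promoter and grows in 40 µg/ml kanamycin; loss of luminescence reflects streptokinase promoter inhibition or plain growth inhibition; 0% = median of DMSO wells and 100% = positive control at its reference dose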
Beta cell apopt: inhibitors of cytokine-induced beta cell apoptosis, primary screen, luminescence; INS-1E cytokine-induced death, ATP luminescence, 48 h; percent of positive-control rescue, neutral wells zero; protection from apoptosis, % (test concentration not listed); 300,000 tested, 0.8% active; AID 435005, 2010;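 active = Every replicate reaches about 75%, or at least half do and their mean reaches it too, limit read from the data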;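 note: 0% = cytokine-treated negative control wells and 100% = positive control rescue; higher means more ATP so stronger rescue from cytokine killing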
Mdm2 MdmX PPI: inhibitors of human Mdm2-MdmX association, primary screen, cell-based, luminescence, split luciferase, SaOS-2, uHTS; AID 485346, 2010; inhibition, % at 8 µM; Protein Mdm4 (Homo sapiens) + E3 ubiquitin-protein ligase Mdm2 (Homo sapiens), …; SaOS-2 split-luciferase Mdm2/MdmX complementation; 330,000 tested, 3% active;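 active = inhibition of at least 50% at 8 µM in the primary screen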
Target sequence (O15151 whole entry, looked up): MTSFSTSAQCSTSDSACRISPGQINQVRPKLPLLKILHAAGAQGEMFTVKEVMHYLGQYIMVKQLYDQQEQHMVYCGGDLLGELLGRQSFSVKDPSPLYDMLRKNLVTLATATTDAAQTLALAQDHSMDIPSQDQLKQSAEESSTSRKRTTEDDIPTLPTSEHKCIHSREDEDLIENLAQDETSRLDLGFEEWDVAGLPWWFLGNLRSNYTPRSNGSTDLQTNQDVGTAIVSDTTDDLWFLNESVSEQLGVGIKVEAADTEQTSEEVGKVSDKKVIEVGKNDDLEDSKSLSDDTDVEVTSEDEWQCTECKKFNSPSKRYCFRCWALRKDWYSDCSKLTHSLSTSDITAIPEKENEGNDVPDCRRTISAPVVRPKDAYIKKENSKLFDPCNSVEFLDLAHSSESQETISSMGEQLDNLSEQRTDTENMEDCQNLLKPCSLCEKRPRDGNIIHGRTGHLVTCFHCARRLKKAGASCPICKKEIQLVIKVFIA
Target sequence (Q00987 whole entry, looked up): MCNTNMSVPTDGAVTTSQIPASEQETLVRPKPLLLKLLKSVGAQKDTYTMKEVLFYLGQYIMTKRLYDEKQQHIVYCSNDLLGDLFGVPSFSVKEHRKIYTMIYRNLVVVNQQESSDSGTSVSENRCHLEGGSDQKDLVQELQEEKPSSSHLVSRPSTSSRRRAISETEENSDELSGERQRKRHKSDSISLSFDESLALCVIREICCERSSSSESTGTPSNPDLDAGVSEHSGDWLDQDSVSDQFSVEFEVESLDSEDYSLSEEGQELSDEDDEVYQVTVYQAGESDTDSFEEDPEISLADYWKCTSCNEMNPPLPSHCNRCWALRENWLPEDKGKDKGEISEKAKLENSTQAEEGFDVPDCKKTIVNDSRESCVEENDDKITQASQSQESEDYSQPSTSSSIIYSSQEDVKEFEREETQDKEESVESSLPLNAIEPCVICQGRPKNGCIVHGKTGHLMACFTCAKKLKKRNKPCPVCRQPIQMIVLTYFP
Starred values were filed as active, the others as inactive; ? = inconclusive; nt = not tested or not shown. In the library only some 9.4% were active in any assay of this set; here they are far more common.

SMILES	Lmaj promast	CSC inhib	T cruzi repl	SKKanGAS inh	Beta cell apopt	Mdm2 MdmX PPI
CC1=NN(c2ccccc2)C(=O)/C1=C/c1c(O)n(-c2ccc(F)c(Cl)c2)[nH]c1=O	-8.2	103.4*	-2.5	71.7*	1.2	-46.8
Cc1ccc(NC(=S)N(Cc2cccs2)Cc2cc3cc(C)ccc3[nH]c2=O)cc1	79.1*	6.5	-6.8	5.6	-0.2	42.5
CCOc1ccc(S(=O)(=O)Nc2ccc(C(=O)NCCCN3CCOCC3)cc2)cc1	nt	-8.6	-6.4	-0.1	-4.8	-19.6
O=C(CSc1nc(-c2ccc(Cl)cc2)[nH]c(=O)n1)Nc1cccc(Cl)c1	nt	49.3	-15.4	58.5*	-11.3	11.0
CCOC(=O)CSc1nc(C)nc2c1sc1nc(C)c(C(C)=O)c(-c3ccc(OC)cc3)c12	85.1*	6.0	-4.5	6.2	7.1	-30.9
O=C(Nc1ccc(N2CCN(C(=O)c3ccco3)CC2)c(Cl)c1)c1c(F)c(F)c(F)c(F)c1F	39.2	7.6	48.7	50.1*	2.5	30.2
COc1cc(OC)cc(-c2cc3nc4c(c(N5CCN(c6ncccn6)CC5)n3n2)CCCC4)c1	52.2*	-5.7	60.2*	?	16.2	37.8
CCOc1cc(C)c(S(=O)(=O)Nc2ccc(F)cc2)cc1C	58.4*	68.3	13.2	6.8	9.9	-6.5
Cc1ccc(NC(=O)N2CCCC2C(=O)NCc2ccc(Cl)cc2)cc1 (stereo unspecified)	nt	-23.0	0.7	7.9	-2.2	13.3
Cc1ccc(N=N/C(=C\O)C(=O)c2ccc(Cl)cc2)cc1	91.1*	16.8	-13.4	?	nt	40.8
COc1cc2cc(CN(Cc3cccs3)C(=S)Nc3ccc(C)cc3)c(=O)[nH]c2cc1OC	97.9*	13.8	32.4	25.2	18.3	5.8
COC(=O)CSc1ncc(S(=O)(=O)c2ccccc2)c(=O)[nH]1	nt	nt	-6.5	2.3	nt	-11.4
CCC(=O)Nc1ccc(C(=O)CSc2nnc(-c3ccc(NS(C)(=O)=O)cc3)n2C)cc1OC	-4.8	4.6	-5.3	11.2	0.9	0.8
CC(C)C(C)NC(=O)COC(=O)c1cccc(C(=O)OCC(=O)NC(C)C(C)C)n1 (stereo unspecified)	-1.1	18.0	-2.8	nt	-4.3	4.2
COc1cc(NC(=O)CN2CCN(CC(=O)Nc3ccccc3OC)CC2)cc(OC)c1	nt	-11.2	4.9	0.6	4.6	18.4
Cc1c(C)c2c(OCC(=O)N3CCC(C(N)=O)CC3)cc3c(c2oc1=O)CCC(C)(C)O3	nt	12.2	0.0	1.7	5.1	9.2
COc1ccc2[nH]c(C)c(CCNC(=S)Nc3cccc(C)c3C)c2c1	61.1*	-5.6	-7.3	-9.0	nt	25.8
CC(C)(C)CN1CCNC[C@H]1Cc1cccc2ccccc12	nt	5.1	7.3	8.3	-1.3	28.6
C=CCNC(=S)Nc1ccc(N(C)C)cc1	nt	-0.9	-6.0	8.3	2.2	-27.0
O=C1CC(c2ccccc2)CC(O)=C1C=NCc1ccccc1Cl (stereo unspecified)	27.4	84.4*	-2.4	-11.0	13.0	34.9
Cc1ccc(SCCNC(=O)c2ccc(C)c(S(=O)(=O)Nc3ccccc3C)c2)cc1	99.2*	16.7	40.8	9.7	13.9	14.7
Cc1ccc(-c2nnc(SCc3ccc(C#N)cc3)n2Cc2ccco2)cc1	66.0*	nt	11.7	2.1	-0.9	-42.7
Cc1ccc(C(=O)/C=C/c2ccco2)c(O)c1	7.0	0.1	-12.5	0.4	-5.9	-8.4
CCN(C(=O)COC(=O)c1nccnc1N)c1cccc2ccccc12	nt	-14.5	nt	nt	-11.1	17.7
O=C(Nc1ccccc1N1CCN(C(=O)c2ccccc2)CC1)c1ccc(Cl)cc1	38.5	4.4	17.9	-3.9	3.4	18.0
SMILES	Lmaj promast	CSC inhib	T cruzi repl	SKKanGAS inh	Beta cell apopt	Mdm2 MdmX PPI
CC(=O)Nc1ccc(NC(=O)C(C)N2CCN(S(=O)(=O)c3ccc(C)cc3)CC2)cc1 (stereo unspecified)	-3.7	-2.5	-0.2	-0.6	0.2	-1.8
O=C(Nc1cc(F)cc(F)c1)c1ccc(NCCCN2CCCCCC2)c([N+](=O)[O-])c1	90.9*	43.8	19.2	-2.0	1.5	29.6
Cc1nc2sccn2c(=O)c1Br	-4.5	0.6	-8.6	6.5	-1.8	17.8
COc1ccc(OC)c(-c2cc(C3CCN(c4cc(Cl)nc(N)n4)CC3)[nH]n2)c1	100.0*	31.7	44.6	23.9	17.8	-19.3
COc1cccc2c(=O)c(SC(F)(F)C(F)C(F)(F)F)c(C)[nH]c12 (stereo unspecified)	28.9	39.9	15.6	1.5	7.3	37.3
COc1ccccc1N1CCN(C(=O)c2cc(N3C(=O)C4C5CCC(C5)C4C3=O)ccc2Cl)CC1 (stereo unspecified)	89.5*	0.5	6.6	-2.3	4.5	-5.6
C/C(=N\OCC(=O)OCC(=O)N(Cc1ccccc1)C(C)(C)C)c1ccc2c(c1)OCO2	nt	-1.7	-13.2	9.2	-2.6	1.9
CCOC(=O)c1sc(-c2ccccc2)cc1NC(=O)Nc1ccccc1	7.5	66.0	55.1*	26.8	-0.9	nt
O=S(=O)(c1ccc(NC(=S)NCCc2ccccc2)cc1)N1CCOCC1	68.8*	27.7	-18.2	2.6	-6.5	-16.5
Cc1cc(N)n2ncc(-c3ccc(Cl)cc3)c2n1	55.2*	32.2	4.5	-6.3	-4.7	-2.0
CCC(=O)Nc1cccc(C2=NOC3(C2)C[C@H](C(N)=O)N(C(=O)CC#N)C3)c1 (stereo partly specified)	nt	0.1	16.1	1.4	-4.0	17.3
CC(C)CN(C(=O)C(c1ccccc1)c1ccccc1)c1c(N)n(CC(C)C)c(=O)[nH]c1=O	-8.2	0.3	-2.1	3.4	1.9	8.3
COc1ccc(C2=NN(CCC(=O)NCc3cccs3)C(=O)CC2)cc1	4.5	nt	-9.8	-24.4	3.2	22.7
CC1Sc2ccc(S(=O)(=O)CCC(=O)Nc3ccc(C(C)C)cc3)cc2NC1=O (stereo unspecified)	nt	-13.0	14.0	-2.1	-2.4	-9.6
Cc1ccc2cn[nH]c2c1NC(N)=S	13.5	-11.2	-7.4	-2.8	-7.2	13.6
Cc1nc(S(=O)(=O)Cc2ccccc2Cl)nc2c1CCC2	-3.5	2.7	-0.2	4.1	-4.0	26.1
CC(Nc1cccc(C(=O)NC2CC2)c1)c1nnc(-c2ccccc2)o1 (stereo unspecified)	nt	-5.8	nt	nt	3.1	35.0
CCOc1ccc(NC(=O)CSc2nc3ccccc3c(=O)n2CCCC(=O)N2CCCC2)cc1	-2.5	-3.3	12.7	1.5	-4.0	-8.4
O=C(COC(=O)Cc1ccc(F)cc1)NC(=O)c1ccccc1	nt	-4.7	-14.6	-1.7	-7.5	22.0
c1ccc(CN2CCN(Cc3c[nH]c4ccccc34)CC2)cc1	nt	-18.6	60.4*	-2.7	86.5*	7.9
O=C(N=Nc1c(O)[nH]c2ccc(Br)cc12)c1ccccc1-n1cccc1	24.3	80.2*	nt	7.3	34.1	44.2
N#Cc1ccc(C(=O)Nc2cccc3ncccc23)c(F)c1	-6.6	1.1	-0.5	1.1	-2.4	18.6
Cc1cc(C)cc(-n2ccn(CC(=O)NCCc3ccccc3)c(=O)c2=O)c1	nt	16.6	-2.1	6.5	-5.0	-8.6
